The nature of series [1]: Antiinflammatory activity against mouse […] cells assessed as inhibition of lipopolysaccharide/interferon-gamma induced nitric oxide production. In kind it is functional, cell-based. Particulars: Mus musculus; read-out: EC50. In outline: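 RAW 264.7 cells in DMEM/10% FCS, passages 9–20. Nitrite induced by LPS (1 µg/mL) plus IFN-γ (50 U/mL) for 18 h with or without compound. Griess reagent (1% sulfanilamide, 0.1% naphthylenediamine in 5% H3PO4) read at OD550. EC50 calculated.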

Series [2] is described as follows: Therapeutic index, ratio of CC50 for mouse […] cells to EC50 for inhibition of lipopolysaccharide/interferon-gamma induced nitric oxide production in mouse […] cells. It counts as cell-based. Particulars: read-out: TI.
The subject of series [3] is RAW264.7. Nature of the series: Antiinflammatory activity against mouse RAW264.7 cells assessed as reduction of lipopolysaccharide/interferon-gamma induced PGE2 production at 1 uM by EIA. In kind it is functional. Put shortly:
(§1)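 RAW 264.7 macrophages (passages 9–20) stimulated with LPS/IFN-γ; compound tested at 1, 3 and 10 µM. Supernatant PGE2 measured by competitive EIA: anti-PGE2 antibody plus peroxidase-PGE2 tracer, 1 h RT; TMB/H2O2 30 min; H2SO4 stop; A450. Results given as % inhibition.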

The subject of series [4] is RAW264.7. The experiment in a line: Antiinflammatory activity against mouse RAW264.7 cells assessed as reduction of lipopolysaccharide/interferon-gamma induced PGE2 production at 10 uM after 18 hrs. To be noted: RAW264.7, 18 h. In kind it is functional. Put shortly: as §1
The test system of another series is KB. Nature of the series: Cytotoxicity activity against human KB cells assessed as growth inhibition at 10 ug/ml after 72 hrs sulforhodamine B assay. It counts as functional. In outline:
(§2)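 Cells kept in RPMI-1640/10% FBS with antibiotics at 37 °C, 5% CO2. Trypsinized cells seeded and given compound from DMSO-diluted stock. Incubated 72 h, then fixed with 10% TCA. Stained 10 min with 0.4% sulforhodamine B in 1% HOAc, washed, dye dissolved in 10 mM Trizma. A515 read; growth relative to net protein increase of controls.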

Series [5] can be described thus: Antiinflammatory activity against human neutrophil assessed as inhibition of N-formyl-l-methionyl phenylalanine/cytochalasin B-induced superoxide anion generation by spectrophotometry. It counts as functional, cell-based. Put shortly: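 Ferricytochrome c (0.5 mg/mL) reduction, SOD-inhibitable, with 1 mM Ca2+. Neutrophils (6 × 10^5 cells/mL) equilibrated 2 min at 37 °C, then drug or 0.1% DMSO for 5 min. Cytochalasin B 1 µg/mL preincubation, then 100 nM FMLP for 3 min. A550 monitored continuously with stirring. IC50 computed; mean ± SEM, n = 3.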

Series [6] is described as follows: (§3) Cytotoxicity against mouse […] cells by MTT assay. It counts as functional. Put shortly: (§4)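 Viability of RAW 264.7 cells taken as mitochondrial reduction of MTT to formazan. Formazan read at OD550.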
(In general: Tetrazolium assays rely on reduction of a dye to a coloured formazan, in cell work by metabolically active cells.)

The next series concerns A549. The experiment in a line: Cytotoxicity activity against human A549 cells assessed as growth inhibition at 10 ug/ml after 72 hrs sulforhodamine B assay. In kind it is functional. Particulars: A549, 72 h. In outline: as §2
For orientation: In SRB staining, fixed cells bind dye roughly in proportion to their protein.

Series [7] can be described thus: Antiinflammatory activity against cytochalasin B pretreated human neutrophil assessed as inhibition of elastase release. It counts as functional. Put shortly:
(§5)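 Neutrophils (6 × 10^5/mL) supplemented with 100 µM MeO-Suc-Ala-Ala-Pro-Val-p-nitroanilide, equilibrated 2 min at 37 °C, then given drug or 0.1% DMSO vehicle for 5 min. Activated with 100 nM FMLP plus 0.5 µg/mL cytochalasin B. Absorbance at 405 nm followed continuously. Release expressed as percent of drug-free activated control. IC50 computed; mean ± SEM, n = 3.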

Another series has as its system DU-145. The experiment in a line: Cytotoxicity activity against human DU145 cells assessed as growth inhibition at 10 ug/ml after 72 hrs sulforhodamine B assay. It counts as functional. Particulars: DU-145, 72 h. In outline:
as §2

Series [8] is described as follows: Cytotoxicity activity against human KBVIN cells assessed as growth inhibition at 10 ug/ml after 72 hrs sulforhodamine B assay. In kind it is functional. In outline: as §2
Series [9] has as its system RAW264.7. Nature of the series: Antiinflammatory activity against mouse RAW264.7 cells assessed as reduction of lipopolysaccharide/interferon-gamma induced PGE2 production at 3 uM after 18 hrs. It counts as functional. Particulars: RAW264.7, 18 h. Put shortly: as §1
Series [10] can be described thus: Antiinflammatory activity against human neutrophil assessed as inhibition of N-formyl-l-methionyl phenylalanine/cytochalasin B-induced elastase release. In kind it is functional, cell-based. Put shortly: as §5
The species entered for a further series is Mus musculus. The series is described as §3. It counts as functional. Put shortly:
as §4

The test system of series [11] is Neutrophil. Nature of the series: Antiinflammatory activity against human neutrophil assessed as inhibition of N-formyl-l-methionyl phenylalanine-induced phosphorylation of AKT by Western blot analysis. It counts as functional, cell-based. In outline:
(§6)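 Neutrophils given drug for 5 min at 37 °C, then FMLP (0.1 µM) for 0.5 min. Stopped on ice and centrifuged at 4 °C. Pellets lysed in HEPES pH 7.4 Triton buffer with phosphatase and protease inhibitors; 14,000 g 20 min spin. Lysate proteins run on 12% SDS-PAGE, immunoblotted, detected by ECL.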
A general note: Immunoblotting shows a protein as a band on a membrane.

For series [12], the system named is RAW264.7. The experiment in a line: Inhibition of lipopolysaccharide/interferon gamma-induced iNOS expression in mouse RAW264.7 cells by Western blot analysis. In kind it is functional, cell-based. Put shortly: (§7)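 RAW 264.7 cells lysed in ice-cold RIPA buffer (25 mM Tris–HCl pH 7.2, SDS, Triton, deoxycholate, protease/phosphatase inhibitors). Protein assayed, run on 7.5% SDS-PAGE and transferred to nitrocellulose. Probed for iNOS or COX2 with HRP-anti-IgG secondary, detected by ECL. Blot re-probed for α-tubulin.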

Series [13] has as its system Radical scavenging activity. Nature of the series: Antioxidant activity assessed as residual DPPH radical scavenging activity. In kind it is functional.
The test system of series [14] is Neutrophil. The experiment in a line: Antiinflammatory activity against human neutrophil assessed as inhibition of N-formyl-l-methionyl phenylalanine-induced phosphorylation of JNK by Western blot analysis. In kind it is functional, cell-based. In outline: as §6
In series [15] the test system is RAW264.7. The experiment in a line: Inhibition of lipopolysaccharide/interferon gamma-induced COX2 expression in mouse RAW264.7 cells by Western blot analysis. It counts as functional, cell-based. In outline: as §7

Active and inactive are the calls of the source. The calls are words filed in the database; no cut-off is given here. Some results are limits rather than exact numbers.

By EC50 is commonly meant the concentration needed to bring the measured effect to its halfway point. For orientation: inhibition means the percentage by which the read-out fell short of the control. The term GI50 denotes the concentration at which growth is held to half of that of the control. By IC50 is commonly meant the concentration needed to halve the response being measured. In general, CC50 refers to the concentration giving 50% cytotoxicity.

Take `COc1cccc(C(=O)c2nccc3c2[nH]c2ccccc23)c1`: the EC50 in [1] was determined as 2.96 µM. In [2], the selectivity ratio was 6. Moreover, the inhibition at 1 µM in the series with RAW264.7 [3] is 0%. In addition, the inhibition at 10 µM in the series on RAW264.7 [4] turned out to be 98%. In addition, the concentration for 50% growth inhibition (GI50) (with KB; in the series on A549; with DU-145; in series [8]) was > 40 µM throughout. The IC50 in [5] was > 30 µM. Also, the CC50 in series [6] stood at 16.3 µM. Also, the INH in series [7] amounted to 13.2 µM. Besides, the inhibition at 3 µM in the series with RAW264.7 [9] amounted to 71%.

Take `CC(=O)c1nc(C(=O)O)cc2c1[nH]c1ccccc12`: the EC50 in series [1] is 0.25 µM. Moreover, the inhibition at 1 µM with RAW264.7 [3] was determined as 0%. Also, the inhibition at 10 µM with RAW264.7 [4] was found to be 0%. The concentration for 50% growth inhibition (GI50) (in the series with KB; in the series on A549; with DU-145; in series [8]) was > 40 µM throughout. The half-inhibitory concentration (IC50) in series [10] and in series [5] was > 30 µM each time. The CC50 entry in the series listed under Mus musculus was “Non-toxic”. In the series on RAW264.7 [9], the inhibition at 3 µM was 0%.

With `CC(=O)c1nccc2c1[nH]c1ccccc12`, in series [1], the EC50 is 6.65 µM. Moreover, in the series with RAW264.7 [3], the inhibition at 1 µM is 0%. In the series on RAW264.7 [4], the inhibition at 10 µM worked out at 59%. The GI50 (with KB; in the series with A549; in the series on DU-145; in [8]) was > 40 µM in each case. The figures for the IC50 in [10] and in [5] were > 30 µM and 5.03 µM, respectively. Besides, in the series listed under Mus musculus, the CC50 entry was “Non-toxic”. The inhibition at 3 µM in the series with RAW264.7 [9] turned out to be 0%.

Turning to `O=C(O)c1cc2c([nH]c3ccccc32)c(C(=O)c2cccc(Br)c2)n1`, the EC50 in series [1] came to 0.57 µM. For the same compound, the selectivity ratio in series [2] is 51. Also, the inhibition at 1 µM in the series on RAW264.7 [3] was found to be 100%. Besides, the inhibition entry in the series on Neutrophil [11] and in the series on Neutrophil [14] was “Active” each time. Further, the GI50 (in the series with KB; in the series with A549; in the series with DU-145; in [8]) was > 40 µM throughout. The concentration for half-maximal inhibition (IC50) in [10] was found to be 2.78 µM; in series [5] it was 2.05 µM. The outcome in the series with RAW264.7 [12] and with RAW264.7 [15] was Active. The outcome in series [13] was inactive. For the same compound, the CC50 in [6] is 29.4 µM. For the same compound, the inhibition at 3 µM in the series on RAW264.7 [9] amounted to 100%.

Regarding `Cc1cccc(C(=O)c2nccc3c2[nH]c2ccccc23)c1`, the EC50 in series [1] was 0.2 µM. Also, the selectivity ratio in [2] is 120. In addition, the inhibition at 1 µM in the series on RAW264.7 [3] came to 97%. For the same compound, the concentration for 50% growth inhibition (GI50) (in the series on KB; in the series on A549; in the series with DU-145; in [8]) was > 40 µM in each case. Moreover, the concentration for half-maximal inhibition (IC50) in series [10] and in series [5] was > 30 µM throughout. Besides, the outcome in the series on RAW264.7 [12] and with RAW264.7 [15] was Active. Half-maximal cytotoxicity in series [6] (CC50) was put at 23.7 µM. The inhibition at 3 µM in the series on RAW264.7 [9] is 100%.

The record behind these values is ChEMBL document CHEMBL1681731, “Synthesis, in vitro anti-inflammatory and cytotoxic evaluation, and mechanism of action studies of 1-benzoyl-β-carboline and 1-benzoyl-3-carboxy-β-carboline derivatives” (Bioorg Med Chem, 2011).
